ChEMBL document CHEMBL1144401, “Combination of molecular modeling, site-directed mutagenesis, and SAR studies to delineate the binding site of pyridopyrimidine antagonists on the human CCK1 receptor” (J Med Chem, 2005)

Assays:
[1] = test system: Cholecystokinin receptor type A (Homo sapiens), P32238 [UNDEFINED MUTATION]
[2] = test system: Cholecystokinin receptor type A (Homo sapiens), P32238 [UNDEFINED MUTATION]; remark: listed apart in the source
[3] = target: Cholecystokinin receptor type A (Homo sapiens, UniProt P32238, I329A); assay: Inhibition of CCK-induced inositol phosphate in Cos-7 cells expressing mutant CCK1R (I329A); assay type: functional, cell-based
Chain of Cholecystokinin receptor type A (Homo sapiens, UniProt P32238, I329A) (P32238 whole entry I329A): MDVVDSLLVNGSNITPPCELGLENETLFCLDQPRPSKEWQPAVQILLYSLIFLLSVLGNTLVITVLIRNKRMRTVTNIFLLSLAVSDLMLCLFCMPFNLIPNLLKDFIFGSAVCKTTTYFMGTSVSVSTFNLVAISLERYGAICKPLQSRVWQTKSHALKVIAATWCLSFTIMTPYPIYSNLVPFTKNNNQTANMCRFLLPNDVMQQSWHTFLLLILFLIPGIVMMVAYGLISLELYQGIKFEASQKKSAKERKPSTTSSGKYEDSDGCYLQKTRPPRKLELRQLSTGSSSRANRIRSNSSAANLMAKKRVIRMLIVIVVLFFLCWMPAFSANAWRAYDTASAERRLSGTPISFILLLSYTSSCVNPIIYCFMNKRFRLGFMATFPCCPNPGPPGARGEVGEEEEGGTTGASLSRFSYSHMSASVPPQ
How it was run: (§1)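 Mutant human CCK1R cDNAs were made by site-directed mutagenesis in pRFENeo and sequence-verified. COS-7 cells were transfected by DEAE-dextran. Cells were [3H]inositol-labelled overnight, then LiCl-preincubated and incubated 60 min at 37 °C in pH 7.45 PI buffer with CCK and varying antagonist. Dowex-separated inositol phosphates were counted. IC50 given as mean ± SEM; Fmut = IC50(mutant)/IC50(wild type).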

[4] = target: Cholecystokinin receptor type A (Homo sapiens, UniProt P32238, F107A); assay: Inhibition of CCK-induced inositol phosphate in Cos-7 cells expressing mutant CCK1R (F107A); assay type: functional, cell-based
Chain of Cholecystokinin receptor type A (Homo sapiens, UniProt P32238, F107A) (P32238 whole entry F107A): as the sequence (P32238 whole entry I329A) above, with F107A, A329I counted along it
How it was run: as §1

[5] = test system: Cholecystokinin receptor type A (Homo sapiens), P32238 [UNDEFINED MUTATION]; remark: listed apart in the source
[6] = target: T1, Cholecystokinin receptor type A (Homo sapiens, UniProt P32238); assay: Inhibition of CCK-Induced inositol phosphate production in Cos-7 cells expressing human CCK1R; assay type: functional, cell-based
T1 sequence (P32238 whole entry): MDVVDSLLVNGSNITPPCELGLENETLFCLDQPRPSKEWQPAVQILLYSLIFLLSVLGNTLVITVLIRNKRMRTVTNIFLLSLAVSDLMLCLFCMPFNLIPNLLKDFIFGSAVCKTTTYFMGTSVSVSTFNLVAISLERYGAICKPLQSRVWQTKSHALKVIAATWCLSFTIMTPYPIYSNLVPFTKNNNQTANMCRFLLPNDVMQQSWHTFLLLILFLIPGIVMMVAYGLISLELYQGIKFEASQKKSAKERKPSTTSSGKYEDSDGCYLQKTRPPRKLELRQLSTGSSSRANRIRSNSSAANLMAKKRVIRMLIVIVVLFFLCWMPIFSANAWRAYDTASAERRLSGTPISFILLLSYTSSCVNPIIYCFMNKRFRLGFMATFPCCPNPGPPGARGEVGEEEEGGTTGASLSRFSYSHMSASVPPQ

[7] = target: Cholecystokinin receptor type A (Homo sapiens, UniProt P32238, S348A); assay: Inhibition of CCK-Induced inositol phosphate in Cos-7 cells expressing mutant CCK1R (S348A); assay type: functional, cell-based
Chain of Cholecystokinin receptor type A (Homo sapiens, UniProt P32238, S348A) (P32238 whole entry S348A): as the sequence (P32238 whole entry I329A) above, with A329I, S348A counted along it
How it was run: as §1

[8] = target: Cholecystokinin receptor type A (Homo sapiens, UniProt P32238, S342A); assay: Inhibition of CCK-Induced inositol phosphate in Cos-7 cells expressing mutant CCK1R (S342A); assay type: functional, cell-based
Chain of Cholecystokinin receptor type A (Homo sapiens, UniProt P32238, S342A) (P32238 whole entry S342A): as the sequence (P32238 whole entry I329A) above, with A329I, S342A counted along it
How it was run: as §1

[9] = test system: Cholecystokinin receptor type A (Homo sapiens), P32238 [UNDEFINED MUTATION]; remark: listed apart in the source
[10] = target: Cholecystokinin receptor type A (Homo sapiens, UniProt P32238, R336M); assay: Inhibition of CCK-Induced inositol phosphate in Cos-7 cells expressing mutant CCK1R (R336M); assay type: functional, cell-based
Chain of Cholecystokinin receptor type A (Homo sapiens, UniProt P32238, R336M) (P32238 whole entry R336M): as the sequence (P32238 whole entry I329A) above, with A329I, R336M counted along it
How it was run: as §1

[11] = target: Cholecystokinin receptor type A (Homo sapiens, UniProt P32238, I352A); assay: Inhibition of CCK-Induced inositol phosphate in Cos-7 cells expressing mutant CCK1R (I352A); assay type: functional, cell-based
Chain of Cholecystokinin receptor type A (Homo sapiens, UniProt P32238, I352A) (P32238 whole entry I352A): as the sequence (P32238 whole entry I329A) above, with A329I, I352A counted along it
How it was run: as §1

[12] = target: Cholecystokinin receptor type A (Homo sapiens, UniProt P32238, M195L); assay: Inhibition of CCK-Induced inositol phosphate in Cos-7 cells expressing mutant CCK1R (M195L); assay type: functional, cell-based
Chain of Cholecystokinin receptor type A (Homo sapiens, UniProt P32238, M195L) (P32238 whole entry M195L): as the sequence (P32238 whole entry I329A) above, with M195L, A329I counted along it
How it was run: as §1

[13] = target: T2, Gastrin/cholecystokinin type B receptor (Homo sapiens, UniProt P32239); assay: Inhibition of CCK binding to Cos-7 cells expressing human cholecystokinin 2 receptor; assay type: cell-based
T2 sequence (P32239 whole entry): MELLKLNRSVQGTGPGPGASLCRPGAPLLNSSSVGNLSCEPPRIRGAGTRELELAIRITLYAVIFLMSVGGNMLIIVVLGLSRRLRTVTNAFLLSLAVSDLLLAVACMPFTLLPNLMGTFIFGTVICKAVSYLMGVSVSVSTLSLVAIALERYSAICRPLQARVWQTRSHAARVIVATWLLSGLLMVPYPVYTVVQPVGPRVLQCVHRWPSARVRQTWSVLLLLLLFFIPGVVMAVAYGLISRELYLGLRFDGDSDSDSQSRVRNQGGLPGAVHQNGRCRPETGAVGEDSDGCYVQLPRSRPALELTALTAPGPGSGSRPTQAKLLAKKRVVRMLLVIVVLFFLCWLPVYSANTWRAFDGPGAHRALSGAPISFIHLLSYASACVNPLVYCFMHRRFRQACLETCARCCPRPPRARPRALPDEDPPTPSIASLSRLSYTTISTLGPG
How it was run: (§2)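 COS-7 cells were grown in DMEM with 5% FCS and transiently transfected by DEAE-dextran with 2 µg/plate of human CCK1R or CCK2R cDNA (from pancreas or gallbladder). About 24 h after replating, cells were incubated 60 min at 37 °C in DMEM with 0.1% BSA and 71 pM [125I]BH-(Thr,Nle)CCK-9 plus competitor. Nonspecific binding used 1 µM. IC50 given as mean ± SEM, 3–6 experiments.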

[14] = test system: Cholecystokinin receptor type A (Homo sapiens), P32238 [UNDEFINED MUTATION]; remark: listed apart in the source
[15] = target: Cholecystokinin receptor type A (Homo sapiens, UniProt P32238, R197M); assay: Inhibition of CCK-Induced inositol phosphate in Cos-7 cells expressing mutant CCK1R (R197M); assay type: functional, cell-based
Chain of Cholecystokinin receptor type A (Homo sapiens, UniProt P32238, R197M) (P32238 whole entry R197M): as the sequence (P32238 whole entry I329A) above, with R197M, A329I counted along it
How it was run: as §1

[16] = target: T1, Cholecystokinin receptor type A; assay: Inhibition of CCK binding to Cos-7 cells expressing human cholecystokinin 1 receptor; assay type: cell-based
How it was run: as §2

[17] = test system: Cholecystokinin receptor type A (Homo sapiens), P32238 [UNDEFINED MUTATION]; remark: listed apart in the source
[18] = test system: Cholecystokinin receptor type A (Homo sapiens), P32238 [UNDEFINED MUTATION]; remark: listed apart in the source
[19] = test system: Cholecystokinin receptor type A (Homo sapiens), P32238 [UNDEFINED MUTATION]; remark: listed apart in the source
[20] = target: Cholecystokinin receptor type A (Homo sapiens, UniProt P32238, T117A); assay: Inhibition of CCK-Induced inositol phosphate in Cos-7 cells expressing mutant CCK1R (T117A); assay type: functional, cell-based
Chain of Cholecystokinin receptor type A (Homo sapiens, UniProt P32238, T117A) (P32238 whole entry T117A): as the sequence (P32238 whole entry I329A) above, with T117A, A329I counted along it
How it was run: as §1

[21] = test system: Cholecystokinin receptor type A (Homo sapiens), P32238 [UNDEFINED MUTATION]; remark: listed apart in the source
[22] = target: Cholecystokinin receptor type A (Homo sapiens, UniProt P32238, I329F); assay: Inhibition of CCK-Induced inositol phosphate in Cos-7 cells expressing mutant CCK1R (I329F); assay type: functional, cell-based
Chain of Cholecystokinin receptor type A (Homo sapiens, UniProt P32238, I329F) (P32238 whole entry I329F): as the sequence (P32238 whole entry I329A) above, with A329F counted along it
How it was run: as §1

[23] = test system: Cholecystokinin receptor type A (Homo sapiens), P32238 [UNDEFINED MUTATION]; remark: listed apart in the source
[24] = target: T3, Gastrin/cholecystokinin type B receptor (Rattus norvegicus, UniProt P30553); assay: Inhibition of 71 pM [125I]BH-(Thr,Nle)CCK-9 binding to rat cholecystokinin 2 receptor
T3 sequence (P30553 whole entry): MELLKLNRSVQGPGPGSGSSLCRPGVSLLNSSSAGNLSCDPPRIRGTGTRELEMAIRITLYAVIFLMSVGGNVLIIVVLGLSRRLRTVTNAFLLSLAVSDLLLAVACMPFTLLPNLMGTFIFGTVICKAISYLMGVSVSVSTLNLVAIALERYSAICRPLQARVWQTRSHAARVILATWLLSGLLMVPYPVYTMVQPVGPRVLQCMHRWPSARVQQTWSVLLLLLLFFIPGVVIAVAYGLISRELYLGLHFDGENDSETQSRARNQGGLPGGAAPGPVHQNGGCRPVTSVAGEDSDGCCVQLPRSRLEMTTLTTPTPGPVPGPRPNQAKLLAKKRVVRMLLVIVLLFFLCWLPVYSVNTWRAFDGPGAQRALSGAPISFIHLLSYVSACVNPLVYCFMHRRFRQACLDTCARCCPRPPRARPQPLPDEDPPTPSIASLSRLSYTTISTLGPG

[25] = target: T4, Cholecystokinin receptor type A (Rattus norvegicus, UniProt P30551); assay: Inhibition of 71 pM [125I]BH-(Thr,Nle)CCK-9 binding to rat cholecystokinin 1 receptor
T4 sequence (P30551 whole entry): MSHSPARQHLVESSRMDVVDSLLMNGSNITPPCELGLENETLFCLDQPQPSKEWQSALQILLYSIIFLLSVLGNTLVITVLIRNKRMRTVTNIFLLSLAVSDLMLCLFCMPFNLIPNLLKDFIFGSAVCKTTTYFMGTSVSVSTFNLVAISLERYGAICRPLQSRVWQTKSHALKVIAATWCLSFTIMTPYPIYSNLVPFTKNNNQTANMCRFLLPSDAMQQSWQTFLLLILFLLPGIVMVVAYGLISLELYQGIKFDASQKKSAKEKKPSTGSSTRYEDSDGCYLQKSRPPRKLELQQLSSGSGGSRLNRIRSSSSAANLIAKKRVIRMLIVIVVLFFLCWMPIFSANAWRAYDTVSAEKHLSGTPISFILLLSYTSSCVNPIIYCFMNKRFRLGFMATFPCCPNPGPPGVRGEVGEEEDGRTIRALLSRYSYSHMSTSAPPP

Fmut [1]	Fmut [2]	IC50 [3] [µM]	IC50 [4] [µM]	Fmut [5]	IC50 [6] [µM]	IC50 [7] [µM]	IC50 [8] [µM]	Fmut [9]	IC50 [10] [µM]	IC50 [11] [µM]	IC50 [12] [µM]	IC50 [13] [µM]	Fmut [14]	IC50 [15] [µM]	IC50 [16] [µM]	Fmut [17]	Fmut [18]	Fmut [19]	IC50 [20] [µM]	Structure (SMILES)	also measured
14.3	30.8	1.11	0.0233	0.4	0.0358	0.0366	0.0332	0.7	4.86	2.29	0.0352	> 10	1.2	0.023	0.0052	65.5	1.9	125	0.0716	CC(C)(C)OC(=O)N[C@@H](Cc1c[nH]c2ccccc12)C(=O)N[C@@H]1CCCN2C(=O)N(c3ccccc3)C(=O)C[C@@H]12	Fmut [21]: 0.7; IC50 [22]: 0.514 µM; Fmut [23]: 0.8
																				CC(C)(C)OC(=O)N[C@@H](Cc1c[nH]c2ccccc12)C(=O)N[C@@H]1CCCN2C(=O)N(Cc3ccccc3)C(=O)C[C@@H]12 [IQM-95333]	IC50 [24]: > 10 µM
90.8	1	0.0093	0.0268	0.2	0.0088	0.0036	0.0079	3	0.582	0.227	0.0052	> 10	0.5	0.0089	0.0021	21.2	2	40.1	0.0249	CC(C)(C)OC(=O)N[C@@H](Cc1c[nH]c2ccccc12)C(=O)N[C@@H]1CCCN2C(=O)N(c3cccc4ccccc34)C(=O)C[C@@H]12	IC50 [25]: 0.00059 µM; Fmut [21]: 0.9; IC50 [22]: 0.801 µM; Fmut [23]: 0.7
24.9	6.6	0.129	0.0315	0.3	0.0073	0.0057	0.0275	4.6	2.06	0.831	0.0058	> 10	0.2	0.0118	0.0038	61.6	1.6	138	0.0284	CC(C)(C)OC(=O)N[C@@H](Cc1c[nH]c2ccccc12)C(=O)N[C@@H]1CCCN2C(S)N(Cc3ccccc3)C(=O)C[C@@H]12 (some centres undefined)	Fmut [21]: 0.4; IC50 [22]: 0.183 µM; Fmut [23]: 0.8
					20.9							6.02			6.85					CC(C)(C)OC(=O)N[C@@H](Cc1c[nH]c2ccccc12)C(=O)N[C@H]1CCCN2C(=O)N(Cc3ccccc3)C(=O)C[C@@H]12	
